The subject of assay [1] is HeLa. The assay can be described thus: Antiproliferative activity against human HeLa cells incubated for 72 hrs by MTT assay. The format is functional, cell-based. Put shortly: (§1)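 Cells in exponential growth were plated at 3×10^3 cells/well and grown 24 h at 37 °C in 5% CO2. They were then exposed to a range of drug concentrations for 72 h. MTT (5 mg/mL solution) was added for 4 h, the medium was discarded, and formazan was dissolved in DMSO before reading A490. Drug-free wells served as blanks. % inhibition was calculated as 1 − (sample−blank)/(control−blank), and IC50 was taken as the concentration giving 50% inhibition.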

In assay [2] the test system is MCF7. The assay can be described thus: Antiproliferative activity against human MCF7 cells incubated for 72 hrs by MTT assay. The format is functional, cell-based. The settings on record: MCF7, 72 h. Put shortly:
as §1

Assay [3] concerns A549. The assay can be described thus: Antiproliferative activity against human A549 cells incubated for 72 hrs by MTT assay. Format: functional, cell-based. As to conditions: A549, 72 h. Put shortly: as §1
Assay [4] relates to MDCK. Kind of assay: Cytotoxicity against MDCK cells incubated for 72 hrs by MTT assay. Format: cell-based. The settings on record: Canis lupus familiaris. Put shortly:
as §1

The subject of assay [5] is HepG2. The assay can be described thus: Antiproliferative activity against human HepG2 cells incubated for 72 hrs by MTT assay. The format is functional, cell-based. As to conditions: HepG2, 72 h. Put shortly: as §1

As for `CC[C@H](C)[C@H](NC(=O)OC(C)(C)C)C(=O)O[C@H]1CC[C@]2(C)[C@H]3C(=O)C=C4[C@@H]5C[C@@](C)(C(=O)OCc6ccccc6)CC[C@]5(C)CC[C@@]4(C)[C@]3(C)CC[C@H]2C1(C)C`, the IC50 in assay [1], in assay [2], in assay [3], in assay [4] and in assay [5] was above 40 µM throughout.
Take `CC(C)(C)OC(=O)N[C@@H](Cc1ccccc1)C(=O)N[C@H]1CC[C@]2(C)[C@H]3C(=O)C=C4[C@@H]5C[C@@](C)(C(=O)OCc6ccccc6)CC[C@]5(C)CC[C@@]4(C)[C@]3(C)CC[C@H]2C1(C)C`: the IC50 in assay [1], in assay [2], in assay [3], in assay [4] and in assay [5] was above 40 µM throughout.
As for `CC(C)C[C@H](N)C(=O)O[C@H]1CC[C@]2(C)[C@H]3C(=O)C=C4[C@@H]5C[C@@](C)(C(=O)OCc6ccccc6)CC[C@]5(C)CC[C@@]4(C)[C@]3(C)CC[C@H]2C1(C)C`, the IC50 in assay [1] is 43.1 µM; in assay [2] it was 11.9 µM; in assay [3], 22.9 µM; in assay [4] it was 19.3 µM; in assay [5], 14.9 µM.
`CC1(C)[C@@H](OC(=O)CN)CC[C@]2(C)[C@H]3C(=O)C=C4[C@@H]5C[C@@](C)(C(=O)OCc6ccccc6)CC[C@]5(C)CC[C@@]4(C)[C@]3(C)CC[C@@H]12`: the IC50 in assay [1] stood at 3.3 µM; in assay [2] it was 3.81 µM; in assay [3], 2.75 µM; in assay [4], 4.43 µM; in assay [5] it was 3.31 µM.
Consider `CC[C@H](C)[C@H](N)C(=O)O[C@H]1CC[C@]2(C)[C@H]3C(=O)C=C4[C@@H]5C[C@@](C)(C(=O)OCc6ccccc6)CC[C@]5(C)CC[C@@]4(C)[C@]3(C)CC[C@H]2C1(C)C`, for which the IC50 in assay [1] is 9.65 µM; in assay [2], 10 µM; in assay [3], 4.97 µM; in assay [4], 9.01 µM; in assay [5] it was 8.15 µM.
Taken in the same sequence, the figures for `CNCC(=O)N[C@H]1CC[C@]2(C)[C@H]3C(=O)C=C4[C@@H]5C[C@@](C)(C(=O)OCc6ccccc6)CC[C@]5(C)CC[C@@]4(C)[C@]3(C)CC[C@H]2C1(C)C` were 3.2 µM, 3.41 µM, 3.35 µM, 3.17 µM and 3.79 µM.
With `CC1(C)[C@@H](NC(=O)[C@@H](N)Cc2ccccc2)CC[C@]2(C)[C@H]3C(=O)C=C4[C@@H]5C[C@@](C)(C(=O)OCc6ccccc6)CC[C@]5(C)CC[C@@]4(C)[C@]3(C)CC[C@@H]12`, the concentration for half-maximal inhibition (IC50) was 2.24 µM in assay [1]; 3.28 µM in assay [2]; 3.01 µM in assay [3]; 5.02 µM in assay [4]; 5.05 µM in assay [5].
`CC(C)(C)OC(=O)NCC(=O)O[C@H]1CC[C@]2(C)[C@H]3C(=O)C=C4[C@@H]5C[C@@](C)(C(=O)OCc6ccccc6)CC[C@]5(C)CC[C@@]4(C)[C@]3(C)CC[C@H]2C1(C)C`: the IC50 in assay [1], in assay [2], in assay [3], in assay [4] and in assay [5] was above 40 µM throughout.
On to `CN(CC(=O)O[C@H]1CC[C@]2(C)[C@H]3C(=O)C=C4[C@@H]5C[C@@](C)(C(=O)OCc6ccccc6)CC[C@]5(C)CC[C@@]4(C)[C@]3(C)CC[C@H]2C1(C)C)C(=O)OC(C)(C)C`, for which the IC50 in assay [1], in assay [2], in assay [3], in assay [4] and in assay [5] was above 40 µM in each case.
Consider `CC1(C)[C@@H](OC(=O)[C@@H](N)Cc2ccccc2)CC[C@]2(C)[C@H]3C(=O)C=C4[C@@H]5C[C@@](C)(C(=O)OCc6ccccc6)CC[C@]5(C)CC[C@@]4(C)[C@]3(C)CC[C@@H]12`, for which the IC50 in assay [1] was 18.8 µM; in assay [2] it was 14.4 µM; in assay [3] it was 17 µM; in assay [4], 14.4 µM; in assay [5] it was above 40 µM.
In the case of `CC(C)C[C@H](NC(=O)OC(C)(C)C)C(=O)O[C@H]1CC[C@]2(C)[C@H]3C(=O)C=C4[C@@H]5C[C@@](C)(C(=O)OCc6ccccc6)CC[C@]5(C)CC[C@@]4(C)[C@]3(C)CC[C@H]2C1(C)C`, the IC50 in assay [1], in assay [2], in assay [3], in assay [4] and in assay [5] was above 40 µM each time.
As for `CC1(C)[C@@H](NC(=O)CN)CC[C@]2(C)[C@H]3C(=O)C=C4[C@@H]5C[C@@](C)(C(=O)OCc6ccccc6)CC[C@]5(C)CC[C@@]4(C)[C@]3(C)CC[C@@H]12`, the IC50 was determined as 3.01 µM in assay [1]; 2.85 µM in assay [2]; 2.44 µM in assay [3]; 3.75 µM in assay [4]; 3.47 µM in assay [5].
For `CC1(C)[C@@H](OC(=O)[C@@H]2CCCN2)CC[C@]2(C)[C@H]3C(=O)C=C4[C@@H]5C[C@@](C)(C(=O)OCc6ccccc6)CC[C@]5(C)CC[C@@]4(C)[C@]3(C)CC[C@@H]12`, the IC50 in assay [1] turned out to be 9.05 µM; in assay [2] it was 5.22 µM; in assay [3], 4.73 µM; in assay [4], 9.63 µM; in assay [5], 6.39 µM.
For the compound `CC(C)(C)OC(=O)N1CCC[C@H]1C(=O)N[C@H]1CC[C@]2(C)[C@H]3C(=O)C=C4[C@@H]5C[C@@](C)(C(=O)OCc6ccccc6)CC[C@]5(C)CC[C@@]4(C)[C@]3(C)CC[C@H]2C1(C)C`, the 50% inhibitory concentration (IC50) in assay [1], in assay [2], in assay [3], in assay [4] and in assay [5] was above 40 µM each time.
For the compound `CSCC[C@H](NC(=O)OC(C)(C)C)C(=O)O[C@H]1CC[C@]2(C)[C@H]3C(=O)C=C4[C@@H]5C[C@@](C)(C(=O)OCc6ccccc6)CC[C@]5(C)CC[C@@]4(C)[C@]3(C)CC[C@H]2C1(C)C`, the IC50 in assay [1], in assay [2], in assay [3], in assay [4] and in assay [5] was above 40 µM each time.
`CC1(C)[C@@H](O)CC[C@]2(C)[C@H]3C(=O)C=C4[C@@H]5C[C@@](C)(C(=O)O)CC[C@]5(C)CC[C@@]4(C)[C@]3(C)CC[C@@H]12` [ENOXOLONE]: the IC50 in assay [1], in assay [2], in assay [3], in assay [4] and in assay [5] was above 40 µM in each case.
With `CSCC[C@H](N)C(=O)N[C@H]1CC[C@]2(C)[C@H]3C(=O)C=C4[C@@H]5C[C@@](C)(C(=O)OCc6ccccc6)CC[C@]5(C)CC[C@@]4(C)[C@]3(C)CC[C@H]2C1(C)C`, the IC50 in assay [1] was 3.1 µM; in assay [2] it was 7 µM; in assay [3] it was 6.97 µM; in assay [4], 6.25 µM; in assay [5], 4.09 µM.
As to `C[C@H](NC(=O)OC(C)(C)C)C(=O)N[C@H]1CC[C@]2(C)[C@H]3C(=O)C=C4[C@@H]5C[C@@](C)(C(=O)OCc6ccccc6)CC[C@]5(C)CC[C@@]4(C)[C@]3(C)CC[C@H]2C1(C)C`, the IC50 in assay [1], in assay [2], in assay [3], in assay [4] and in assay [5] was above 40 µM in each case.
As for `CC[C@H](C)[C@H](NC(=O)OC(C)(C)C)C(=O)N[C@H]1CC[C@]2(C)[C@H]3C(=O)C=C4[C@@H]5C[C@@](C)(C(=O)OCc6ccccc6)CC[C@]5(C)CC[C@@]4(C)[C@]3(C)CC[C@H]2C1(C)C`, the IC50 in assay [1], in assay [2], in assay [3], in assay [4] and in assay [5] was above 40 µM in each case.
Take `CC(C)(C)OC(=O)N[C@@H](Cc1ccccc1)C(=O)O[C@H]1CC[C@]2(C)[C@H]3C(=O)C=C4[C@@H]5C[C@@](C)(C(=O)OCc6ccccc6)CC[C@]5(C)CC[C@@]4(C)[C@]3(C)CC[C@H]2C1(C)C`: the concentration for half-maximal inhibition (IC50) in assay [1], in assay [2], in assay [3], in assay [4] and in assay [5] was above 40 µM in each case.
Consider `C[C@H](N)C(=O)O[C@H]1CC[C@]2(C)[C@H]3C(=O)C=C4[C@@H]5C[C@@](C)(C(=O)OCc6ccccc6)CC[C@]5(C)CC[C@@]4(C)[C@]3(C)CC[C@H]2C1(C)C`, for which the IC50 in assay [1] turned out to be 5 µM; in assay [2] it was 4.39 µM; in assay [3], 3.17 µM; in assay [4] it was 3.4 µM; in assay [5], 3.07 µM.
On the same counts, the results for `CSCC[C@H](NC(=O)OC(C)(C)C)C(=O)N[C@H]1CC[C@]2(C)[C@H]3C(=O)C=C4[C@@H]5C[C@@](C)(C(=O)OCc6ccccc6)CC[C@]5(C)CC[C@@]4(C)[C@]3(C)CC[C@H]2C1(C)C` are above 40 µM, above 40 µM, above 40 µM, above 40 µM and above 40 µM.
For the compound `CN(CC(=O)N[C@H]1CC[C@]2(C)[C@H]3C(=O)C=C4[C@@H]5C[C@@](C)(C(=O)OCc6ccccc6)CC[C@]5(C)CC[C@@]4(C)[C@]3(C)CC[C@H]2C1(C)C)C(=O)OC(C)(C)C`, the IC50 in assay [1], in assay [2], in assay [3], in assay [4] and in assay [5] was above 40 µM throughout.
With `CNCC(=O)O[C@H]1CC[C@]2(C)[C@H]3C(=O)C=C4[C@@H]5C[C@@](C)(C(=O)OCc6ccccc6)CC[C@]5(C)CC[C@@]4(C)[C@]3(C)CC[C@H]2C1(C)C`, the half-maximal inhibitory concentration (IC50) worked out at 8 µM in assay [1]; 3.89 µM in assay [2]; 5 µM in assay [3]; 5.76 µM in assay [4]; 4.56 µM in assay [5].

For the origin of these results see ChEMBL document CHEMBL4364274, “Synthesis and biological activity of glycyrrhetinic acid derivatives as antitumor agents” (Eur J Med Chem, 2019).
